Results from publication PMC6364161 (Journal of Veterinary Research, 2018).

How the values were obtained:
HepG2 cells [1] = experiment: LDH release assay, HepG2 cells; assay type: cell-based, human; conditions: for LDH leakage (membrane integrity): LDH release, HepG2, 100 to 1,400 μM, 24 h; for IC50: LDH leakage assay, HepG2, 24 h incubation
Method in brief: (§1)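 Test compounds (10 mM stock in PBS) were diluted in complete medium: DMEM plus 10% heat-inactivated calf serum for BALB/3T3 cells, EMEM plus 10% heat-inactivated FBS for HepG2 cells. Cells were seeded at 2 × 10^5 cells/mL, grown 24 h, then exposed to 100–1,400 μM for 24 h at 37 °C, 5% CO2. Released LDH was taken as a percentage of total LDH absorbance, and IC50 was read from the dose-response curve. Six independent experiments, three wells each.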

BALB/3T3 cells [2] = experiment: LDH release assay, BALB/3T3 cells; assay type: cell-based, Mouse; conditions: for LDH leakage (membrane integrity): LDH release, BALB/3T3, 100 to 1,400 μM, 24 h; for IC50: LDH leakage assay, BALB/3T3, 24 h incubation
Method in brief: as §1

BALB/3T3 cells [3] = experiment: MTT reduction assay, BALB/3T3 cells; assay type: cell-based, Mouse; conditions: for cell viability at low doses / cell viability: MTT; for cell viability at low doses: BALB/3T3, 100 and 200 μM; for cell viability: BALB/3T3, 100 to 1,400 μM, 24 h, compared to control
Method in brief: (§2)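 Cells were plated at 2 × 10^5 cells/mL and cultured 24 h: BALB/3T3 in DMEM with 10% heat-inactivated calf serum, HepG2 in EMEM with 10% heat-inactivated FBS. Medium was then replaced with test compound at 100–1,400 μM, diluted from a 10 mM PBS stock, for 24 h. MTT reduction was read spectrophotometrically as viability relative to untreated control (100%), and IC50 was taken from the dose-response curve. Six independent experiments, triplicate wells.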

HepG2 cells [4] = experiment: MTT reduction assay, HepG2 cells; assay type: cell-based, human; conditions: for cell viability at low doses / cell viability: MTT; for cell viability at low doses: HepG2, 100 and 200 μM; for cell viability: HepG2, 100 to 1,400 μM, 24 h, compared to control; for IC50: MTT assay, HepG2, 24 h incubation
Method in brief: as §2

HepG2 cells [5] = experiment: Neutral red uptake assay, HepG2 cells; assay type: cell-based, human; conditions: for cell viability at low doses / cell viability: NRU; for cell viability at low doses: HepG2, 100, 200, and 400 μM; for cell viability: HepG2, 100 to 1,400 μM, 24 h
Method in brief: (§3)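 Neutral red uptake, a measure of lysosomal activity. BALB/3T3 cells were grown in DMEM with 10% heat-inactivated calf serum and HepG2 cells in EMEM with 10% heat-inactivated FBS, both seeded at 2 × 10^5 cells/mL for 24 h. Cells were then exposed for 24 h to test compound at 100–1,400 μM, diluted in medium from a 10 mM PBS stock. Viability was measured spectrophotometrically against control cells, and IC50 was read from the dose-response curve. Six independent experiments, three wells per treatment.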

BALB/3T3 cells [6] = experiment: Neutral red uptake assay, BALB/3T3 cells; assay type: cell-based, Mouse; conditions: NRU; for cell viability at low doses: BALB/3T3, 100, 200, and 400 μM; for cell viability: BALB/3T3, 100 to 1,400 μM, 24 h
Method in brief: as §3

HK-2 cells = conditions: MTT assay, 480 μM; cited from earlier work

| SMILES | LDH leakage (membrane integrity) (HepG2 cells [1]) | LDH leakage (membrane integrity) (BALB/3T3 cells [2]) | cell viability at low doses (BALB/3T3 cells [3]) | cell viability (BALB/3T3 cells [3]) | cell viability at low doses (HepG2 cells [4]) | cell viability (HepG2 cells [4]) | cell viability at low doses (HepG2 cells [5]) | cell viability (HepG2 cells [5]) | cell viability at low doses (BALB/3T3 cells [6]) | cell viability (BALB/3T3 cells [6]) | IC50 (HepG2 cells [1]) [µM] | IC50 (BALB/3T3 cells [2]) [µM] | IC50 (HepG2 cells [4]) [µM] | IC50 (HepG2 cells [5]; NRU assay, HepG2, 24 h incubation) [µM] | cell viability (HK-2 cells) | IC50 (BALB/3T3 cells [3]; MTT assay, BALB/3T3, 24 h incubation) [µM] |
| --- | --- | --- | --- | --- | --- | --- | --- | --- | --- | --- | --- | --- | --- | --- | --- | --- |
| O.O.O.O.O.O.[Cl-].[Cl-].[Cl-].[Fe+3] [Iron chloride, FeCl3 × 6H2O] | increasingly significant LDH leakage | increasingly significant LDH leakage | increased | significantly decreased in a concentration-dependent manner | increased | significantly decreased in a concentration-dependent manner | increased | significantly decreased in a concentration-dependent manner | increased | significantly decreased in a concentration-dependent manner | – | – | – | – | – | – |
| [Cl-].[Cl-].[Cl-].[Fe+3] [Iron chloride, FeCl3 × 6H2O] | – | – | – | – | – | – | – | – | – | – | 900 | 550 | 1300 | 1200 | – | – |
| CC(=O)[O-].CC(=O)[O-].[Ni+2] [Ni (II) acetate] | – | – | – | – | – | – | – | – | – | – | – | – | – | – | less than 50% | – |
| [Cl][Ni][Cl] [Nickel chloride, NiCl2] | increasingly significant LDH leakage | increasingly significant LDH leakage | increased | significantly decreased in a concentration-dependent manner | increased | significantly decreased in a concentration-dependent manner | increased | significantly decreased in a concentration-dependent manner | increased | significantly decreased in a concentration-dependent manner | 800 | 300 | 400 | – | – | 700 |
